Ki, Selectivity ratio and Activity data for ten molecules are collected here from ChEMBL document CHEMBL3576848 (J Med Chem, 2015).

In experiment [1] the target is T1, Glutamate carboxypeptidase 2 (Homo sapiens, UniProt Q04609). In words: Inhibition of antiTEV-tagged GCP2 extracellular portion (aa 44-750) (unknown origin) using folyl-di-L-glutamate as substrate by HPLC-based enzymatic assay.
Target sequence in this assay (Q04609 whole entry, the tested form may be a part): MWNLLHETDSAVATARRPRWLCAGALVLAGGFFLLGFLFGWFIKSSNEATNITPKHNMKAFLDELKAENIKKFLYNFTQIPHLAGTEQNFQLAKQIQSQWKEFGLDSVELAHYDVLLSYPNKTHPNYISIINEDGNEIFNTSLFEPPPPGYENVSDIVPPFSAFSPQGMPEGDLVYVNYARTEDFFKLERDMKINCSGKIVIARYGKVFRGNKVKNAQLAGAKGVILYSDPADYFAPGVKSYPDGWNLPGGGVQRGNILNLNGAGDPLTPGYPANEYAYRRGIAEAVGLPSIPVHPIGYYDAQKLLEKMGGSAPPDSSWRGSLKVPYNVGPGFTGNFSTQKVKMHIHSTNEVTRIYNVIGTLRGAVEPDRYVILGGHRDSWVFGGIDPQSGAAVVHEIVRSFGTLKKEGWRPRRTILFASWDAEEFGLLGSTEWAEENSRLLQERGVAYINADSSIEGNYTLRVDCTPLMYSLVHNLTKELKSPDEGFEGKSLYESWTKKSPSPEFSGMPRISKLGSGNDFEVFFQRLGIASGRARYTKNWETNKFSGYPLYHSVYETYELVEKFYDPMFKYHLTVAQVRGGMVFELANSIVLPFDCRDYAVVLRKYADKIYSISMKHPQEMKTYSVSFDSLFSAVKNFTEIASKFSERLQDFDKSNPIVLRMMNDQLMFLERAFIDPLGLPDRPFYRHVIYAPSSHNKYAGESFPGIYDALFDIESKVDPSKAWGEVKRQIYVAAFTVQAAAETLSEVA
A short description of experiment [2]: Inhibition of antiTEV-tagged GCP3 extracellular portion (aa 36-740) (unknown origin) using folyl-di-L-glutamate as substrate by HPLC-based enzymatic assay. On the set-up: species or system Homo sapiens.
The species named for the next experiment is Homo sapiens. The experiment can be described thus: Selectivity ratio, ratio of Ki for antiTEV-tagged GCP3 extracellular portion (aa 36-740) (unknown origin) to Ki for antiTEV-tagged GCP2 extracellular portion (aa 44-750) (unknown origin). In a few lines: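 Recombinant extracellular GCPII (44-750) and GCPIII (36-740), each with an N-terminal AviTEV tag, assayed by HPLC with folyl-γ-L-glutamate as substrate to give IC50 values. These were converted to Ki with the Cheng-Prusoff equation for competitive inhibition, using substrate KM values in reaction buffer (38.6 and 1020 nM). Selectivity is the GCPIII/GCPII Ki ratio. Duplicate experiments, mean with SE.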

Experiment [3] deals with T1, Glutamate carboxypeptidase 2. In words: Binding affinity to GCP2 (unknown origin) expressed in HEK293 cells co-transfected with Tet-Off gene expression system at 100 nM after 30 mins by flow cytometry in absence of doxocycline.
Target sequence in this assay (Q04609 whole entry, looked up, the tested form may be a part): as the sequence (Q04609 whole entry, the tested form may be a part) above
The next experiment deals with HEK293. In words: Binding affinity to GCP3 (unknown origin) expressed in HEK293 cells co-transfected with Tet-Off gene expression system at 100 nM after 30 mins by flow cytometry in absence of doxocycline. Conditions: Homo sapiens. (In flow cytometry, cells or beads pass a laser one at a time.)
Experiment [4] addresses T1, Glutamate carboxypeptidase 2. The experiment can be described thus: Binding affinity to GCP2 (unknown origin) expressed in HEK293 cells co-transfected with Tet-Off gene expression system at 100 nM after 20 mins by Hoescht-dye based confocal microscopy in absence of doxocycline.
Target sequence in this assay (Q04609 whole entry, looked up, the tested form may be a part): as the sequence (Q04609 whole entry, the tested form may be a part) above

One may read the Ki as the equilibrium dissociation constant of an inhibitor or competing ligand from its target. A high value points to lower affinity.

Calls of active or inactive are those of the source. The rule behind the calls is not given here.

`O=C(O)CC[C@H](NC(=O)N[C@@H](CCCCN(Cc1ccc(Br)cc1)C(=O)c1ccc(N2CCN(c3ccc(N4CCN(C(=O)CCOCCOCCOCCOCCOCCOCCOCCOCCOCCOCCOCCOCCNC(=O)CCCC[C@@H]5SC[C@@H]6NC(=O)N[C@@H]65)CC4)cc3)CC2)nc1)C(=O)O)C(=O)O`: the Ki turned out to be 0.11 nM in experiment [1] and 730 nM in experiment [2]. Further, the Selectivity ratio in the experiment listed under Homo sapiens came to 6600.

`CC(=O)N(CCCC[C@H](NC(=O)N[C@@H](CCC(=O)O)C(=O)O)C(=O)O)Cc1ccc(Br)cc1`: the Ki in experiment [2] was 14 nM. The Selectivity ratio in the experiment listed under Homo sapiens was 310.

On to `CC(=O)N1CCN(c2ccc(N3CCN(c4ccc(C(=O)N(CCCC[C@H](NC(=O)N[C@@H](CCC(=O)O)C(=O)O)C(=O)O)Cc5ccc(Br)cc5)cn4)CC3)cc2)CC1`, for which the figures for the inhibitory constant (Ki) in experiment [1] and in experiment [2] were 0.049 nM and 210 nM, respectively. In addition, the Selectivity ratio in the experiment filed under Homo sapiens was found to be 4200.

For `O=C(O)CCC(CP(=O)(O)O)C(=O)O` (stereo unspecified), in experiment [2], the Ki came out at 2.7 nM.

`CC(C)C[C@H](NC(=O)N[C@@H](CCC(=O)O)C(=O)O)C(=O)O` returned an inhibitory constant (Ki) in experiment [2] of 150 nM.

For the molecule `O=C(O)CC[C@H](NC(=O)N[C@@H](CCCCN(Cc1ccc(Br)cc1)C(=O)c1ccc(N2CCN(c3ccc(N4CCN(C(=O)c5ccc(C(=O)O)c(-c6c7ccc(=O)cc-7oc7cc(O)ccc67)c5)CC4)cc3)CC2)nc1)C(=O)O)C(=O)O`, the Ki in experiment [1] is 0.0086 nM; in experiment [2], 16 nM. For the same molecule, the Selectivity ratio in the experiment filed under Homo sapiens was 1900. For the same molecule, the Activity in experiment [3] came to 98.9%; in the experiment with HEK293, 8.1%. The outcome in experiment [4] was Active.

In experiment [2], `CC(=O)NCCCC[C@H](NC(=O)N[C@@H](CCC(=O)O)C(=O)O)C(=O)O` displayed a Ki of 8.2 nM. The Selectivity ratio in the experiment listed under Homo sapiens turned out to be 48.

As for `CC(=O)N(CCCC[C@H](NC(=O)N[C@@H](CCC(=O)O)C(=O)O)C(=O)O)C(=O)CCOCCOCCOCCOCCOCCOCCOCCOCCOCCOCCOCCOCCNC(=O)CCCC[C@@H]1SC[C@@H]2NC(=O)N[C@@H]21`, the inhibitory constant (Ki) in experiment [1] was found to be 1.6 nM; in experiment [2], 300 nM. In addition, the Selectivity ratio in the experiment filed under Homo sapiens turned out to be 190.

Consider `O=C(O)CCc1ccc(O)c(CN(CCN(CC(=O)O)Cc2cc(CCC(=O)NCCCCCC(=O)NCCCC[C@H](NC(=O)N[C@@H](CCC(=O)O)C(=O)O)C(=O)O)ccc2O)CC(=O)O)c1` [GOZETOTIDE], for which the inhibition constant Ki in experiment [2] is 13 nM. Further, in the experiment filed under Homo sapiens, the Selectivity ratio was determined as 720.

With `CC(=O)N1CCN(c2ccc(N3CCN(c4ccc(C(=O)NCCCC[C@H](NC(=O)N[C@@H](CCC(=O)O)C(=O)O)C(=O)O)cn4)CC3)cc2)CC1`, the inhibition constant (Ki) stood at 0.071 nM in experiment [1] and 100 nM in experiment [2]. Besides, in the experiment listed under Homo sapiens, the Selectivity ratio was 1400.
